Peptide text beside a SMILES is read from it.
Legend:
[1] = Oral bioavailability in Wistar rat at 10 mg/kg measured over 8 hrs by LC-MS method; assay type: ADME, organism-based; settings: in vivo
[2] = Apparent permeability in RRCK cells at 8 uM at pH 7.4 incubated for 2 hrs by LC-MS/MS method; assay type: ADME, cell-based, Canis lupus familiaris, MDCKII-LE; settings: dog, MDCK
[3] = Permeability in human Caco2 cells at 10 uM by LC-MS method; assay type: ADME, cell-based; settings: caco-2, 10 µM
Summary of the method: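 Caco-2 monolayers; compound at 10 μM, cyclosporin A comparator at 30 μM; medium 0.05% DMSO in HEPES buffer, pH 7.4, 37 °C; apparent permeability in cm·s–1.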

[4] = Apparent permeability in RRCK cells at 8 uM at pH 7.4 incubated for 2 hrs by LC-MS/MS method relative to CSA; assay type: ADME, cell-based, Canis lupus familiaris; settings: dog, mdckii-le, pH 7.4, 2 h
Summary of the method: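 RRCK monolayers (no active transporters); compound at 8 μM alongside cyclosporin A at 8 μM; medium 0.05% DMSO in HEPES buffer, pH 7.4, 37 °C; apparent permeability expressed in cm·s–1.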

[5] = Clearance in Wistar rat at 1 mg/kg, iv by LC-MS method; assay type: ADME, organism-based; design: dose 1 mg/kg, route intravenous; settings: in vivo

| bioavailability [1] | Papp at 2 h, 8 µM [2] | permeability [3] | fold change (FC) [4] | clearance [5] | Compound |
| --- | --- | --- | --- | --- | --- |
| 9% | > 1 ×10⁻⁶ cm/s | permeable | 2 | 24.1 mL/min/kg | CC(C)C[C@@H]1NC(=O)[C@H](CC(C)C)NC(=O)[C@H](CC(C)C)NC(=O)[C@@H](CC(C)C)NC(=O)[C@H](CC(C)C)NC(=O)[C@H](CC(C)C)NC1=O |
| 17% | > 1 ×10⁻⁶ cm/s | permeable | 2 | 4.7 mL/min/kg | CC(C)C[C@@H]1NC(=O)[C@H](CC(C)C)NC(=O)[C@H](CC(C)C)NC(=O)[C@H](CC(C)C)NC(=O)[C@H](CC(C)C)NC(=O)[C@H](CC(C)C)NC1=O |
| 4% | 1.7 ×10⁻⁶ cm/s | permeable | – | – | CC(C)C[C@@H]1NC(=O)[C@H](CC(C)C)NC(=O)[C@H](CC(C)C)NC(=O)[C@H](CC(C)C)NC(=O)[C@H](CC(C)C)NC1=O (cyclo(LLLLL)) |
